From ChEMBL document CHEMBL1144153, “Conjugates of the fungal cytotoxin illudin M with improved tumour specificity” (Bioorg Med Chem, 2008) come the findings set out here.

For one series, the system named is HFF. In words: Induction of apoptosis in HFF cells assessed as sub-diploid DNA content at 1 uM after 120 hrs by FACS relative to control. In kind it is cell-based. The following applies: human. An outline of the steps:
(§1)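 Panc-1 and HT-29 cells (RPMI-1640) or foreskin fibroblasts (DMEM), 10% FCS, 37 °C, were compound-treated. Supernatants were pooled with PBS-washed, trypsinised cells, then lysed in hypotonic 0.1% sodium citrate / 0.1% Triton X-100 with 50 µg/mL propidium iodide. Flow cytometry scored the sub-diploid nuclear fraction as apoptotic, relative to untreated controls. Means of three independent experiments.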
In general terms: Flow cytometry measures light scatter and fluorescence of single cells or particles in a stream.

A short description of series [1]: Cytotoxicity against HFF cells assessed as viable cells at 1 uM after 48 hrs by trypan blue exclusion assay relative to control. The format is cell-based. The settings on record: human, read-out: Activity. An outline of the steps:
(§2)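 Panc-1 and HT-29 cells were grown in RPMI-1640, and foreskin fibroblasts in DMEM, each with 10% FCS plus penicillin/streptomycin at 37 °C and 5% CO2. Cells were exposed to compound (0.01–10 µM range) for up to 120 h, harvested and stained with Trypan blue. Unstained cells were counted in a Neubauer chamber relative to untreated controls (100%). Means of three independent experiments ± SD.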

Series [2] relates to PANC-1. As to the kind of experiment: Cytotoxicity against human PANC1 cells up to 10 uM by trypan blue exclusion assay. In kind it is functional, cell-based. An outline of the steps:
(§3)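 Cells grown in RPMI-1640 with 10% FCS, penicillin and streptomycin at 37 °C, 5% CO2. Exposed to 0.01–10 µM for up to 120 h (24–120 h time course). Harvested, stained with Trypan blue, and unstained cells counted in a Neubauer chamber. Counts expressed relative to untreated controls (100%). Means of three independent experiments.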

Series [3] can be described thus: Cytotoxicity against HFF cells assessed as viable cells at 1 uM after 120 hrs by trypan blue exclusion assay relative to control. The format is cell-based. The settings on record: human, read-out: Activity. In short, it runs like this: as §2
In series [4] the test system is HT-29. As to the kind of experiment: Cytotoxicity against human HT-29 cells up to 10 uM by trypan blue exclusion assay. In kind it is functional, cell-based. An outline of the steps: as §3
The subject of series [5] is HT-29. In words: Induction of apoptosis in human HT-29 cells assessed as sub-diploid DNA content at 1 uM after 96 hrs by FACS relative to control. In kind it is functional. In short, it runs like this: as §1
The test system of series [6] is PANC-1. As to the kind of experiment: Cytotoxicity against human PANC1 cells assessed as viable cells at 1 uM after 120 hrs by trypan blue exclusion assay relative to control. The format is functional. The following applies: PANC-1, 120 h, read-out: Activity. An outline of the steps:
as §2

Series [7] concerns PANC-1. In words: Induction of apoptosis in human PANC1 cells assessed as sub-diploid DNA content at 1 uM after 120 hrs by FACS relative to control. The format is functional. An outline of the steps:
as §1

The test system of series [8] is HT-29. As to the kind of experiment: Cytotoxicity against human HT-29 cells assessed as viable cells at 1 uM after 120 hrs by trypan blue exclusion assay relative to control. In kind it is functional. The settings on record: HT-29, 120 h, read-out: Activity. In short, it runs like this: as §2
For series [9], the system named is PANC-1. In words: Induction of apoptosis in human PANC1 cells assessed as sub-diploid DNA content at 1 uM after 96 hrs by FACS relative to control. In kind it is functional. An outline of the steps:
as §1

In series [10] the test system is HT-29. In words: Induction of apoptosis in human HT-29 cells assessed as sub-diploid DNA content at 1 uM after 120 hrs by FACS relative to control. The format is functional. In short, it runs like this: as §1
The test system of series [11] is PANC-1. As to the kind of experiment: Cytotoxicity against human PANC1 cells assessed as viable cells at 1 uM after 48 hrs by trypan blue exclusion assay relative to control. The format is functional. The settings on record: PANC-1, 48 h, read-out: Activity. In short, it runs like this: as §2
Series [12] relates to HT-29. As to the kind of experiment: Cytotoxicity against human HT-29 cells assessed as viable cells at 1 uM after 48 hrs by trypan blue exclusion assay relative to control. The following applies: HT-29, 48 h, read-out: Activity. The format is functional. An outline of the steps: as §2
Series [13] has as its system PANC-1. In words: Induction of apoptosis in human PANC1 cells assessed as sub-diploid DNA content at 0.1 uM by FACS. The format is functional, cell-based. In short, it runs like this:
as §1

Another series deals with MDA-MB-231. As to the kind of experiment: Antiproliferative activity against human MDA-MB-231 cells at 1 to 10 uM after 24 to 48 hrs by MTT assay. In kind it is functional.
The test system of another series is MCF7. In words: Antiproliferative activity against human MCF7 cells at 1 to 10 uM after 24 to 48 hrs by MTT assay. In kind it is functional. Background: Tetrazolium assays rely on reduction of a dye to a coloured formazan, in cell work by metabolically active cells.

Active and inactive are the calls of the source. The rule behind the calls is not given here.

Regarding `CC1=C2C(=CC(C)(C)[C@@H]2OC(=O)c2ccc(-c3ccc(C(=O)O[C@@H]4C5=C(C)C6(CC6)[C@@](C)(O)C(=O)C5=CC4(C)C)cn3)nc2)C(=O)[C@](C)(O)C12CC2`, the Activity in the series on HFF stood at 14.3%. In series [1], the viability at 48 h, 1 µM is 62%. Also, the outcome with PANC-1 [2] and in the series on HT-29 [4] was Active. In series [3], the viability at 120 h, 1 µM turned out to be 47.8%.

As to `CC1=C2C(=CC(C)(C)[C@@H]2OC(=O)CCCc2ccc(N(CCCl)CCCl)cc2)C(=O)[C@](C)(O)C12CC2`, the Activity with HFF was 9.5%; in the series on HT-29 [5], under 10%; in the series on PANC-1 [7] it was 36.8%; in the series on PANC-1 [9], under 10%; with HT-29 [10], 6%. Moreover, the figures for the viability at 1 µM in the series on PANC-1 [6] and in the series on HT-29 [8] were 20% and 42.7%, respectively. Besides, the viability at 120 h, 1 µM in series [3] turned out to be 47.5%.

As for `CC1=C2C(=CC(C)(C)[C@@H]2OC(=O)C2C3CCC(O3)C2C(=O)O[C@@H]2C3=C(C)C4(CC4)[C@@](C)(O)C(=O)C3=CC2(C)C)C(=O)[C@](C)(O)C12CC2` (stereo partly drawn) [BIS(ILLUDINYL M) ENDOTHALLATE], the Activity with HFF is listed as 33.1%; in the series on PANC-1 [7], 74%; in the series with HT-29 [10], 52.9%. Further, the viability at 1 µM turned out to be 33% with PANC-1 [11], 6.4% in the series with PANC-1 [6], 26% with HT-29 [12] and 3% with HT-29 [8]. Besides, the result in the series with PANC-1 [2] and in the series on HT-29 [4] was Active. The viability at 120 h, 1 µM in [3] is 49.3%.

`CC/C=C\C/C=C\C/C=C\C/C=C\C/C=C\C/C=C\CCC(=O)O[C@@H]1C2=C(C)C3(CC3)[C@@](C)(O)C(=O)C2=CC1(C)C` [DOCOSAHEXAENOYL ILLUDIN M]: the Activity in the series on HFF is on record as 4.4%; in the series with HT-29 [5], under 10%; in the series on PANC-1 [7], 2.6%; with PANC-1 [9], under 10%; with HT-29 [10], 1.9%. The figures for the viability at 1 µM in the series with PANC-1 [6] and in the series on HT-29 [8] were 103% and 111%, respectively. Moreover, the viability at 120 h, 1 µM in series [3] worked out at 80%.

As for `CC1=C2C(=CC(C)(C)[C@@H]2O)C(=O)[C@](C)(O)C12CC2` [ILLUDIN M], the Activity with HFF is 88.9%; in the series on PANC-1 [7], 86%; with HT-29 [10], 47.9%. The viability at 1 µM was determined as 42% in the series with PANC-1 [11], 12.3% in the series on PANC-1 [6], 26% with HT-29 [12] and 3.8% in the series with HT-29 [8]. Moreover, the viability at 48 h, 1 µM in series [1] came out at 39%. Also, the outcome with PANC-1 [13] was Active. Moreover, the viability at 120 h, 1 µM in series [3] was 28.1%.

Consider `CC1=C(CO)C2=C(C)C3(CC3)[C@@](C)(O)C(=O)C2=C1` [IROFULVEN], for which the Activity with MDA-MB-231 and in the series on MCF7 was 70% throughout.
